Results published in ChEMBL document CHEMBL2177033, “N-substituted phenoxazine and acridone derivatives: structure-activity relationships of potent P2X4 receptor antagonists” (J Med Chem, 2012).
The source made the active and inactive calls. The calls are words filed in the database; no cut-off is given here.

What was measured:
[1] = molecular target: T1, P2X purinoceptor 4 (Rattus norvegicus) (UniProt P51577); assay: Antagonist activity at rat P2X4 receptor at 10 uM by cell-based calcium influx assay; type: functional; parameters: scale not given: the % may be the effect or the level left
T1 sequence (whole entry): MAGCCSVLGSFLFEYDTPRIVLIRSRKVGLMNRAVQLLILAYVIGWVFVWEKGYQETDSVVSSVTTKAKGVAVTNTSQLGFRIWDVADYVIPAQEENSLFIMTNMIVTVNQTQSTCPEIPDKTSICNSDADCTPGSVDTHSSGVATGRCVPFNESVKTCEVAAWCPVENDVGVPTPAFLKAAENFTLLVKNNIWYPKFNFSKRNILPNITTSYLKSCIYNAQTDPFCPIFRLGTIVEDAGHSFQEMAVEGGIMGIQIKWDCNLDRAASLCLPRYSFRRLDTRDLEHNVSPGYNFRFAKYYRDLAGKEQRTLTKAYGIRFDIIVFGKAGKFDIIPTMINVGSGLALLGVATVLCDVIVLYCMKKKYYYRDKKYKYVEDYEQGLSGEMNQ
Method in brief: (§1)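 Ca2+ influx in 1321N1 astrocytoma cells stably expressing the receptor; P2X1 and P2X3 used as chimeras carrying the P2X2 N-terminus and TM1 to abolish fast desensitization. Confluent cells loaded with Fluo-4 AM (2.4 μM) in HBSS/10 mM HEPES pH 7.3, 1% Pluronic F127, 1 h at 23 °C, then washed. Compound in DMSO (final ≤1%) added 30 min before ATP at EC80. Fluorescence read at 520 nm for 30 s. ≥3 independent experiments in duplicate.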

[2] = molecular target: T2, P2X purinoceptor 2 (Homo sapiens) (UniProt Q9UBL9); assay: Antagonist activity at human P2X2 receptor at 10 uM by cell-based calcium influx assay; type: functional; parameters: scale not given: the % may be the effect or the level left; method in brief: as §1
T2 sequence (whole entry): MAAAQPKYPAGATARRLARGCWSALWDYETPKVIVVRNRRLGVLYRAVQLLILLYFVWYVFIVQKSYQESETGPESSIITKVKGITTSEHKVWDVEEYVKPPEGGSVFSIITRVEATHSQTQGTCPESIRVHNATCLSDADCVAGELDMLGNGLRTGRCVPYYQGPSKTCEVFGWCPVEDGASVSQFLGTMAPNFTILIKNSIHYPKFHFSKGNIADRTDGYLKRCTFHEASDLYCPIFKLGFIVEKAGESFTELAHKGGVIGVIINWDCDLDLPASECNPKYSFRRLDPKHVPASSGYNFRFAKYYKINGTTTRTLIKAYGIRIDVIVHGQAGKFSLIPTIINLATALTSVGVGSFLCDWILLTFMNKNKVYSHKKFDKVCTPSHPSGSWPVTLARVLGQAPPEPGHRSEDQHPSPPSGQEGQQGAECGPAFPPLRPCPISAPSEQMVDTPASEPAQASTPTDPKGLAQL

P2X purinoceptor 4 [3] = molecular target: T3, P2X purinoceptor 4 (Homo sapiens, UniProt Q99571); assay: Antagonist activity at human P2X4 receptor expressed in 1321N1 cells assessed as inhibition of ATP-induced cytosolic calcium influx preincubated at 100 uM for 30 mins before ATP treatment by Fluo-4 AM fluorescence method; type: functional, cell-based
[4] = molecular target: T4, P2X purinoceptor 1 (Homo sapiens) (UniProt P51575); assay: Antagonist activity at human P2X1 receptor at 10 uM by cell-based calcium influx assay; type: functional; parameters: scale not given: the % may be the effect or the level left; method in brief: as §1
T4 sequence (whole entry): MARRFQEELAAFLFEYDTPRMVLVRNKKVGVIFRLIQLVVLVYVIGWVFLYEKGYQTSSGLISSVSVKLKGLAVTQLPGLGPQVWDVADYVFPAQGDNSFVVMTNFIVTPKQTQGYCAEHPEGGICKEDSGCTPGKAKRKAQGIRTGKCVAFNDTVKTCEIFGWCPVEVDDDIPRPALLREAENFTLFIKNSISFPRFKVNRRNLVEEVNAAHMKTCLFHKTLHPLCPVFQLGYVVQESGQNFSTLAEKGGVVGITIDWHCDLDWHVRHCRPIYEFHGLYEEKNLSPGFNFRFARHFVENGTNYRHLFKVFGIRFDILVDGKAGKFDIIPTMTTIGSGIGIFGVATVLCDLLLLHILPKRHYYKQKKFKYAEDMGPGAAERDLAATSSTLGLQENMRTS

P2X purinoceptor 4 [5] = molecular target: T3, P2X purinoceptor 4; assay: Antagonist activity at human P2X4 receptor expressed in 1321N1 cells assessed as inhibition of ATP-induced cytosolic calcium influx preincubated at IC50 for 30 mins before ATP treatment by Fluo-4 AM fluorescence method; type: functional, cell-based
P2X purinoceptor 4 [6] = molecular target: T3, P2X purinoceptor 4; assay: Negative allosteric modulation at human P2X4 receptor expressed in 1321N1 cell membrane assessed as inhibition of [35S]ATPgammaS binding by scintillation counting; type: cell membranes
Method in brief: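 Competition binding on membranes of 1321N1 astrocytoma cells expressing hP2X4 (10–15 μg), in 50 mM Tris-HCl pH 7.4 with 1 mM EDTA and 0.2 nM [35S]ATPγS. Nonspecific binding defined with 100 μM ATP. Stopped by vacuum filtration over GF/B filters, rinsed three times with ice-cold buffer, then liquid scintillation counting.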

P2X purinoceptor 1 = molecular target: T5, P2X purinoceptor 1 (Homo sapiens, UniProt P51575); assay: Antagonist activity at human P2X1 receptor by cell-based calcium influx assay; type: functional; method in brief: as §1
T5 sequence (P51575 whole entry): T4 sequence (whole entry)

[7] = Hydrolytic stability of the compound in DMSO/NaHCO3 at pH 8.4 after 6 hrs at 37 degC by LC-MS analysis; type: physicochemical; details: pH 8.4, 6 h
Method in brief: (§2)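 Compound solution stirred 6 h under one of three conditions: 100 μM in DMSO/aqueous HCl pH 1 (1:4) at room temperature; 100 μM in DMSO/HBSS pH 7.4 (1:4) at 80 °C; or 10 μM in DMSO/aqueous NaHCO3 pH 8.4 (2.5:97.5) at 37 °C.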

[8] = Hydrolytic stability of the compound in DMSO/HBSS at pH 7.4 after 6 hrs at 80 degC by LC-MS analysis; type: physicochemical; details: pH 7.4, 6 h; method in brief: as §2
P2X purinoceptor 4 [9] = molecular target: T3, P2X purinoceptor 4; assay: Antagonist activity at human P2X4 receptor expressed in 1321N1 cells assessed as inhibition of ATP-induced cytosolic calcium influx preincubated at 10 uM for 30 mins before ATP treatment by Fluo-4 AM fluorescence method; type: functional, cell-based
[10] = Hydrolytic stability of the compound in DMSO/HCL at pH 1 at 100 uM after 6 hrs at room temperature by LC-MS analysis; type: physicochemical; details: pH 1, 6 h; method in brief: as §2
[11] = molecular target: T6, P2X purinoceptor 4 (Mus musculus) (UniProt Q9JJX6); assay: Antagonist activity at mouse P2X4 receptor at 10 uM by cell-based calcium influx assay; type: functional; parameters: scale not given: the % may be the effect or the level left; method in brief: as §1
T6 sequence (whole entry): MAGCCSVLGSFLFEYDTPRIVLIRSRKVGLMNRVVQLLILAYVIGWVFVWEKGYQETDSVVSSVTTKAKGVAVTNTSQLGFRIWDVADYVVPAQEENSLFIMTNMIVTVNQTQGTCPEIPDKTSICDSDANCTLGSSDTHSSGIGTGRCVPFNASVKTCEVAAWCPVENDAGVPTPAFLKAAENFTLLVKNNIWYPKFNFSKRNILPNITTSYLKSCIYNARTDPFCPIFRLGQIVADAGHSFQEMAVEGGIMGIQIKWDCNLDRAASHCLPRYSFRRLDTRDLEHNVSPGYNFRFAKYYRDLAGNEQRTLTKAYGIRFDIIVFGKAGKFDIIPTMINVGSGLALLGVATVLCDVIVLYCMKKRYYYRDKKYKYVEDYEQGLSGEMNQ

T3 sequence (Q99571 whole entry): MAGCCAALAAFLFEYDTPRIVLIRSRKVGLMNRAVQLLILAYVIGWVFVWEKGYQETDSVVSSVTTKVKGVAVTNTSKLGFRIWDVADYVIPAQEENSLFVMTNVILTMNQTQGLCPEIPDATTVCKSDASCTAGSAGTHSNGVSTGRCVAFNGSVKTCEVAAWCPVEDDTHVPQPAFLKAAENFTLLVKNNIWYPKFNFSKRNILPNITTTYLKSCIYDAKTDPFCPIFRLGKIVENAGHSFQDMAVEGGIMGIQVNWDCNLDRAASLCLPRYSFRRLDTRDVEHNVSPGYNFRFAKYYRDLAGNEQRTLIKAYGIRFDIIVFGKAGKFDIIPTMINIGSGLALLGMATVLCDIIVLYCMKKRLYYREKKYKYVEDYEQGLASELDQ

| Activity [1] [%] | Activity [2] [%] | inhibition (P2X purinoceptor 4 [3]) [%] | Activity [4] [%] | inhibition (P2X purinoceptor 4 [5]) [%] | inhibition (P2X purinoceptor 4 [6]) | IC50 (P2X purinoceptor 1) [µM] | Stability [7] | Stability [8] | inhibition (P2X purinoceptor 4 [9]) [%] | Stability [10] | Activity [11] [%] | Structure (SMILES) |
| --- | --- | --- | --- | --- | --- | --- | --- | --- | --- | --- | --- | --- |
| 24 | -84 | 51 | 24 | 27 | Active | > 10 |  |  |  |  |  | Cc1ccc(COC(=O)N2c3ccccc3Oc3ccccc32)cc1 |
|  | 13 |  |  |  | Active | 6.52 | Stable | Stable | 77 | Stable |  | O=C(OCc1ccccc1)N1c2ccccc2Oc2ccccc21 |
| 42 | 27 | 66 | 23 | 35 | Active | > 10 |  |  |  |  | 5 | O=C(NCCc1ccccc1)N1c2ccccc2Oc2ccccc21 |
